Legend:
[1] = biological target: T1, ovine COX-1 (Ovis aries, UniProt P05979); assay: COX fluorescent inhibitor screening kit; type: biochemical
T1 sequence (P05979 25-600): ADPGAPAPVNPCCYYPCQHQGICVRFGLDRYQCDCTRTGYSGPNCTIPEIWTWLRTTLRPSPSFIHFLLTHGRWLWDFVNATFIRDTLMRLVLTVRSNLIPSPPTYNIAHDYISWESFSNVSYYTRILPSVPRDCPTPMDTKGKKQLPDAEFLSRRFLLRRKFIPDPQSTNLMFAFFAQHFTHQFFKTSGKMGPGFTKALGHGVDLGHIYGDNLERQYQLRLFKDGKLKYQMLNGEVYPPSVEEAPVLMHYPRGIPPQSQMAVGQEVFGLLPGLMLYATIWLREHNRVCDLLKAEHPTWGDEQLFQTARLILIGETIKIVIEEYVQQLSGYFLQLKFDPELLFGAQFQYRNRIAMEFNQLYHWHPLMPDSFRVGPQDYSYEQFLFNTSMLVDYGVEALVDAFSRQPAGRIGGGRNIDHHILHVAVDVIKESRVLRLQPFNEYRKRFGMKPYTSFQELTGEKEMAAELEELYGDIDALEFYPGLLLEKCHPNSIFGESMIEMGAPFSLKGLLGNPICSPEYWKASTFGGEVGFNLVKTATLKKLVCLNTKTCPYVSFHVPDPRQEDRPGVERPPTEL
Method in brief: (§1)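 Ovine COX-1 or human recombinant COX-2 with heme and ADHP in 100 mM Tris-HCl, pH 8.0. Test compound from 10 mM DMSO stock, final 2.5–100 μM. Arachidonic acid starts the reaction, 2 min at room temperature. Resorufin read at ex 535/em 590 nm. Percent inhibition vs no-inhibitor control; IC50 from concentration–inhibition curve, triplicate determinations.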

[2] = biological target: T2, human recombinant COX-2 (Homo sapiens, UniProt P35354); assay: COX fluorescent inhibitor screening kit; type: biochemical
T2 sequence (P35354 18-604): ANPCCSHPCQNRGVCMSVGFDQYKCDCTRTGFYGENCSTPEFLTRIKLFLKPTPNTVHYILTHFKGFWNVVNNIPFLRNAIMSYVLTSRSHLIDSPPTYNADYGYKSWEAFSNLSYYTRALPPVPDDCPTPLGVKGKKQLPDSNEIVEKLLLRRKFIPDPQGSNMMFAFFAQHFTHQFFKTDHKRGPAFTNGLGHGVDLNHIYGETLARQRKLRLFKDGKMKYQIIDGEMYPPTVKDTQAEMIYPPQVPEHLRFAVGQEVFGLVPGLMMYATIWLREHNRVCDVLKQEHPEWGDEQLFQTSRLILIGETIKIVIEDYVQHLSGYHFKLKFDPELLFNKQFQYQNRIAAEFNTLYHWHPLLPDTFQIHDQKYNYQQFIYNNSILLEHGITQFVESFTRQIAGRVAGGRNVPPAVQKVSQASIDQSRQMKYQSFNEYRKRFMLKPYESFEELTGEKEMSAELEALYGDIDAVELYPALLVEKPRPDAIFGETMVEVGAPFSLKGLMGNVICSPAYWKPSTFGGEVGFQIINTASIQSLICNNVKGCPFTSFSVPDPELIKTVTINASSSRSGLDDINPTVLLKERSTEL
Method in brief: as §1

Row | IC50 [1] [µM] | IC50 [2] [µM] | SMILES
1 | 25.5 | < 2.5 | CC(=O)OC[C@H]1O[C@@H](OC(C)=O)[C@H](NC(=O)Cc2ccccc2Nc2c(Cl)cccc2Cl)[C@@H](OC(C)=O)[C@@H]1OC(C)=O [compound 3]
2 | 24.9 | 33.6 | COc1ccc2c(c1)c(CC(=O)N[C@H]1[C@H](OC(C)=O)O[C@H](COC(C)=O)[C@@H](OC(C)=O)[C@@H]1OC(C)=O)c(C)n2C(=O)c1ccc(Cl)cc1 [compound 4]
3 | < 2.5 | > 100 | CC(=O)OC[C@H]1O[C@@H](OC(C)=O)[C@H](NC(=O)c2ccccc2Nc2cccc(C)c2C)[C@@H](OC(C)=O)[C@@H]1OC(C)=O [compound 5, 1,3,4,6-Tetra-O-acetyl-2-deoxy-2-(2-((2,3-dimethylphenyl)amino)benzamido)-β-D-glucopyranose]

Source: PMC8281356 (Chemical biology & drug design, 2021)
